The values below come from ChEMBL document CHEMBL1150154, “Isolation of labradorins 1 and 2 from Pseudomonas syringae pv. coronafaciens” (2002).

A word on the GI50: it is the concentration at which growth is held to half of that of the control. Lower therefore signals greater sensitivity of the cells.

Values after ≈ are worked out from the molar mass of the structure shown. Active and inactive are the calls of the source. No cut-off for these calls is given here.

For one experiment, the system named is Escherichia coli. As to the kind of experiment: Antimicrobial activity against Escherichia coli up to 64 ug/mL by broth microdilution susceptibility assay. It is filed as functional, organism-based.
For another experiment, the system named is Neisseria gonorrhoeae. As to the kind of experiment: Antimicrobial activity against Neisseria gonorrhoeae up to 64 ug/mL by broth microdilution susceptibility assay. It counts as functional, organism-based. In general terms: In broth dilution the organism is exposed to a series of concentrations in liquid medium.
The next experiment has as its system KM-20L2. The experiment is described as follows: Growth inhibition of human KM20L2 cells. It counts as functional. The gist of the method: (§1)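 Human cancer cell line panel: pancreas (BXPC-3), breast (MCF-7), CNS (SF-268), non-small-cell lung (NCI-H460), colon (KM20L2) and prostate (DU-145). Growth inhibition is reported as GI50 in µg/mL.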
Another experiment deals with SF-268. The experiment is described as follows: Growth inhibition of human SF268 cells. It is filed as functional. A digest of the protocol:
as §1

The test system of another experiment is DU-145. As to the kind of experiment: Growth inhibition of human DU145 cells. It is filed as functional. A digest of the protocol: as §1
In another experiment the test system is Candida albicans. The experiment is described as follows: Antimicrobial activity against Candida albicans up to 64 ug/mL by broth microdilution susceptibility assay. It is filed as functional, organism-based.
The subject of the next experiment is Streptococcus pneumoniae. As to the kind of experiment: Antimicrobial activity against Streptococcus pneumoniae up to 64 ug/mL by broth microdilution susceptibility assay. It is filed as functional, organism-based.
For the next experiment, the system named is NCI-H460. As to the kind of experiment: Growth inhibition of human NCI-H460 cells. It counts as functional. A digest of the protocol:
as §1

For a further experiment, the system named is BXPC-3. The experiment is described as follows: Growth inhibition of human BxPC3 cells. It is filed as functional. The gist of the method: as §1
In another experiment the test system is Staphylococcus aureus. The experiment is described as follows: Antimicrobial activity against Staphylococcus aureus up to 64 ug/mL by broth microdilution susceptibility assay. It counts as functional, organism-based.
Another experiment has as its system Micrococcus luteus. The experiment is described as follows: Antimicrobial activity against Micrococcus luteus up to 64 ug/mL by broth microdilution susceptibility assay. It is filed as functional, organism-based.
In experiment [1] the test system is Stenotrophomonas maltophilia. As to the kind of experiment: Antimicrobial activity against Stenotrophomonas maltophilia up to 64 ug/mL by broth microdilution susceptibility assay. It is filed as functional, organism-based.
The test system of the next experiment is Enterobacter cloacae. The experiment is described as follows: Antimicrobial activity against Enterobacter cloacae up to 64 ug/mL by broth microdilution susceptibility assay. It is filed as functional, organism-based.
In a further experiment the test system is MCF7. As to the kind of experiment: Growth inhibition of human MCF7 cells. It is filed as functional. A digest of the protocol:
as §1

The next experiment deals with Enterococcus faecalis. The experiment is described as follows: Antimicrobial activity against Enterococcus faecalis up to 64 ug/mL by broth microdilution susceptibility assay. It is filed as functional, organism-based.
For the next experiment, the system named is Cryptococcus neoformans. The experiment is described as follows: Antimicrobial activity against Cryptococcus neoformans up to 64 ug/mL by broth microdilution susceptibility assay. It counts as functional, organism-based.

Regarding `CCCCCc1ncc(-c2c[nH]c3ccccc23)o1` [LABRADORIN 2], the result in the experiment on Escherichia coli, in the experiment on Neisseria gonorrhoeae, in the experiment with Candida albicans, in the experiment on Streptococcus pneumoniae, in the experiment on Staphylococcus aureus and in the experiment on Micrococcus luteus was inactive. The outcome (in [1]; in the experiment on Enterobacter cloacae; in the experiment on Enterococcus faecalis; in the experiment with Cryptococcus neoformans) was inactive. For the same compound, the GI50 in the experiment with KM-20L2 is 9.7 µg/mL (≈ 38.1 µM); with SF-268 it was 58.8 µg/mL (≈ 231 µM); in the experiment on DU-145 it was 11.4 µg/mL (≈ 44.8 µM); with NCI-H460, 9.6 µg/mL (≈ 37.7 µM); in the experiment with BXPC-3, 9.6 µg/mL (≈ 37.7 µM); in the experiment with MCF7 it was 27.4 µg/mL (≈ 108 µM).
For `CC(C)Cc1ncc(-c2c[nH]c3ccccc23)o1` [LABRADORIN 1], the result in the experiment on Escherichia coli, in the experiment on Neisseria gonorrhoeae, in the experiment on Candida albicans, in the experiment on Streptococcus pneumoniae, in the experiment on Staphylococcus aureus and in the experiment with Micrococcus luteus was inactive. Moreover, the outcome (in experiment [1]; in the experiment on Enterobacter cloacae; with Enterococcus faecalis; in the experiment on Cryptococcus neoformans) was inactive. Besides, the GI50 was found to be 3.5 µg/mL (≈ 14.6 µM) in the experiment on KM-20L2; 5.1 µg/mL (≈ 21.2 µM) in the experiment on SF-268; 4 µg/mL (≈ 16.6 µM) in the experiment with DU-145; 9.8 µg/mL (≈ 40.8 µM) with NCI-H460; 6.2 µg/mL (≈ 25.8 µM) with BXPC-3; 3.9 µg/mL (≈ 16.2 µM) with MCF7.
